Legend:
rat [1] = experiment: concentration in blood after dosing; negative times count back from the end of exposure; details: inhalation
rat [2] = experiment: concentration in blood after dosing; details: dosed: toluene, 3000 ppm, dermal, duration: 4 hr, male, F344
rat [3] = experiment: concentration in blood after dosing; details: dosed: toluene, 3000 ppm, dermal, duration: 4 hr, male, F344; remark: listed apart in the source
rat [4] = experiment: concentration in blood after dosing; details: dosed: toluene, 3000 ppm, dermal, duration: 4 hr, male, F344; remark: listed apart in the source
human [5] = experiment: concentration in blood after dosing; details: dosed: toluene, 100 ppm, dermal, duration: 30 min, person
Method in brief: (§1)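 Concentration-versus-time or amount-versus-time points were compiled from published in vivo toxicokinetic studies and from two structured collections. The studies were found by PubMed searching, classifier screening and manual review. Points were mostly digitised from plot screenshots with WebPlotDigitizer, otherwise copied from tables, and kept in the reported units. Dose, route, subject details and medium were curated by hand from each paper, and sampling and analytical methods follow each source and were often unreported.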

rat [6] = experiment: concentration in blood after dosing; details: dosed: toluene, 3000 ppm, dermal, duration: 4 hr, male, F344; remark: listed apart in the source
rat [7] = experiment: concentration in blood after dosing; details: dosed: toluene, 3000 ppm, dermal, duration: 4 hr, male, F344; remark: listed apart in the source
rat [8] = experiment: concentration in blood after dosing; details: dosed: toluene, 3000 ppm, dermal, duration: 4 hr, male, F344; remark: listed apart in the source
human [9] = experiment: concentration in Capillary Blood after dosing; details: dosed: toluene, 200 mg/m^3, inhalation, duration: 2 hr, male
Method in brief: as §1

human [10] = experiment: concentration in expired air after dosing; negative times count back from the end of exposure; details: dosed: vinyl chloride, 2.5 ppm, inhalation
Method in brief: as §1

CC(C)O [isopropanol]
rat [1], dosed: isopropanol, duration: 360 min
Details | concentration in blood [ng/mL]
0.3018 h, 476 ppm | 26000
0.31 h, 4960 ppm | 738000
0.5307 h, 476 ppm | 18300
0.5409 h, 4960 ppm | 647000
1.039 h, 476 ppm | 12200
1.102 h, 4960 ppm | 552000
1.98 h, 476 ppm | 6110
2.098 h, 4960 ppm | 367000
3.047 h, 476 ppm | 6110
3.117 h, 4960 ppm | 240000
5.995 h, 476 ppm | 1530
6.019 h, 4960 ppm | 67200
12.07 h, 4960 ppm | 12200
98 s, 4960 ppm | 871000

concentration in blood [ng/mL], rat [1], dosed: isopropanol, duration: 360 min, during exposure
Details | -195 s | -5.546 h | -5.517 h | -5.06 h | -4.913 h | -3.002 h | -2.938 h
476 ppm | 32100 | – | 7640 | 12200 | – | 21400 | –
4960 ppm | – | 141000 | – | – | 241000 | – | 544000

Cc1ccccc1 [toluene]
Details | concentration in Capillary Blood [nM] | concentration in blood
human [5], 0.2477 h | – | 510 nM
human [5], 0.499 h | – | 1720 nM
human [5], 0.7454 h | – | 1620 nM
human [5], 0.9948 h | – | 1210 nM
human [5], 1.5 h | – | 941 nM
human [5], 2.49 h | – | 655 nM
human [5], 3.495 h | – | 453 nM
human [9], 0.1631 h | 5870 | –
human [9], 0.2703 h | 6730 | –
human [9], 0.5028 h | 8250 | –
human [9], 0.7659 h | 9110 | –
human [9], 1.003 h | 9630 | –
human [9], 1.104 h | 9000 | –
human [9], 1.493 h | 10300 | –
human [9], 1.737 h | 10300 | –
human [9], 1.969 h | 10400 | –
human [9], 2.075 h | 4980 | –
human [9], 2.15 h | 4310 | –
human [9], 2.236 h | 4010 | –
human [9], 2.514 h | 3210 | –
human [9], 3.028 h | 1540 | –
human [9], 3.361 h | 1330 | –
human [9], 3.69 h | 1220 | –
human [9], 4.023 h | 1050 | –
human [9], 4.349 h | 959 | –
human [9], 4.444 h | 711 | –
human [9], 4.673 h | 867 | –
human [9], 5.349 h | 763 | –
human [9], 5.678 h | 671 | –
human [9], 5.993 h | 632 | –
human [9], 334 s | 4060 | –
rat [2], 0.5 h | – | 2910 ng/mL
rat [2], 1 h | – | 5540 ng/mL
rat [2], 2 h | – | 6830 ng/mL
rat [2], 3 h | – | 8230 ng/mL
rat [2], 4 h | – | 8240 ng/mL
rat [3], 0.5 h | – | 4120 ng/mL
rat [3], 1 h | – | 1330 ng/mL
rat [3], 2 h | – | 8440 ng/mL
rat [3], 3 h | – | 10100 ng/mL
rat [3], 4 h | – | 12100 ng/mL
rat [4], 0.5 h | – | 1230 ng/mL
rat [4], 1 h | – | 2720 ng/mL
rat [4], 2 h | – | 4560 ng/mL
rat [4], 3 h | – | 5160 ng/mL
rat [4], 4 h | – | 5840 ng/mL
rat [6], 0.5 h | – | 1830 ng/mL
rat [6], 1 h | – | 3670 ng/mL
rat [6], 2 h | – | 5070 ng/mL
rat [6], 3 h | – | 5760 ng/mL
rat [6], 4 h | – | 7030 ng/mL
rat [7], 0.5 h | – | 2160 ng/mL
rat [7], 1 h | – | 3520 ng/mL
rat [7], 2 h | – | 5470 ng/mL
rat [7], 3 h | – | 4800 ng/mL
rat [7], 4 h | – | 7390 ng/mL
rat [8], 0.5 h | – | 4530 ng/mL
rat [8], 1 h | – | 5230 ng/mL
rat [8], 2 h | – | 5470 ng/mL
rat [8], 3 h | – | 6610 ng/mL
rat [8], 4 h | – | 6640 ng/mL

rat [1], dosed: toluene, 100 ppm, duration: 2 hr, male, Wistar
Details | concentration in blood [nM]
0.996 h | 2600
2.004 h | 1520

rat [1], dosed: toluene, 100 ppm, duration: 2 hr, male, Wistar, during exposure
Details | concentration in blood [nM]
-20 s | 8210
-1.759 h | 5580
-1.503 h | 6410
-1.005 h | 6950
-0.5053 h | 9060

C=CCl [vinyl chloride]
concentration in expired air [ppm], human [10]
Details | duration: 0.25 hr | duration: 0.5 hr
2 s | 1.88 | –
4 min | 0.0581 | –
31 s | 0.564 | –
60 s | – | 0.375
64 s | 0.271 | –
121 s | 0.13 | 0.217
179 s | – | 0.198
180 s | 0.118 | –
237 s | – | 0.156
298 s | – | 0.145
299 s | 0.0432 | –

concentration in expired air [ppm], human [10], during exposure
Details | duration: 0.25 hr | duration: 0.5 hr
-299 s | 1.81 | –
-298 s | – | 1.63
-241 s | – | 1.74
-238 s | 1.84 | –
-180 s | 1.88 | –
-122 s | – | 1.77
-119 s | 1.84 | –
-61 s | – | 1.7
-59 s | 1.96 | –
-11 min | 1.68 | 1.81
-8 min | 1.64 | –
-7 min | – | 1.7
-3 min | – | 1.79
-0.4831 h | – | 1.29
-0.4663 h | – | 1.4
-0.4502 h | – | 1.63
-0.4157 h | – | 1.7
-0.3827 h | – | 1.77
-0.3489 h | – | 1.79
-0.316 h | – | 1.77
-0.2823 h | – | 1.86
-0.2493 h | – | 1.45
-0.2413 h | 0.701 | –
-0.2343 h | 1.27 | –
-0.224 h | 1.59 | –
-0.2163 h | – | 1.86
-0.2158 h | 1.57 | –
-0.2001 h | 1.62 | –
-0.1659 h | 1.79 | –
-0.1496 h | – | 1.7
-0.1491 h | 1.72 | –
-0.1161 h | 1.84 | –
-0.1003 h | 1.79 | –
-0 s | – | 1.57

— EPA's CvTdb concentration-time database
